Reference: BindingDB's records for doi:10.1016/j.bmc.2011.02.028 (Kinki University, 2011)
Where a name gives a salt, the structure may show the parent alone.

Experiment: Inhibition of rat small intestinal maltase after 30 mins
Method in brief: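 Enzyme source was rat small-intestinal brush-border membrane vesicles suspended in 0.1 M maleate buffer, pH 6.0. Substrate solutions were maltose 74 mM (maltase), sucrose 74 mM (sucrase) and isomaltose 7.4 mM (isomaltase). Glucose was measured by glucose oxidase. IC50 was read graphically from % inhibition versus log concentration.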

| IC50 [µM] | Structure (SMILES) |
| --- | --- |
| 57 | O=S(=O)([O-])O[C@H]([C@@H](O)[C@@H](O)[C@@H](O)CO)[C@H](O)C[S+]1C[C@@H](O)[C@H](O)[C@H]1CO (stereo partly drawn) [1,4-dideoxy-1,4-{(S)-[(2S,3R,4S,5S,6S)-2,4,5,6,7-pentahydroxy-3-(sulfooxy)heptyl]episulfoniumylidene}-D-arabinitol inner salt] |
| > 236 | O=S(=O)([O-])O[C@H]([C@@H](O)[C@H](O)[C@@H](O)CO)[C@H](O)C[S+]1C[C@@H](O)[C@H](O)[C@H]1CO (stereo partly drawn) [1,4-dideoxy-1,4-{(S)-[(2S,3R,4S,5R,6S)-2,4,5,6,7-pentahydroxy-3-(sulfooxy)heptyl]episulfoniumylidene}-D-arabinitol inner salt] |
| > 236 | O=S(=O)([O-])O[C@H]([C@@H](O)[C@H](O)[C@H](O)CO)[C@H](O)C[S+]1C[C@@H](O)[C@H](O)[C@H]1CO (stereo partly drawn) [1,4-dideoxy-1,4-{(S)-[(2S,3R,4S,5R,6R)-2,4,5,6,7-pentahydroxy-3-(sulfooxy)heptyl]episulfoniumylidene}-D-arabinitol inner salt] |
| > 100 | O=S(=O)([O-])O[C@@H]([C@H](O)[C@@H](O)CO)[C@H](O)C[S@@+]1C[C@@H](O)[C@H](O)[C@H]1CO [ponkoranol] |
| 3.2 | O=S(=O)([O-])OC[C@H](O)C[S@@+]1C[C@@H](O)[C@H](O)[C@H]1CO [Salaprinol] |
| > 236 | O=S(=O)([O-])O[C@H]([C@@H](O)[C@@H](O)[C@H](O)CO)[C@H](O)C[S+]1C[C@@H](O)[C@H](O)[C@H]1CO (stereo partly drawn) [1,4-dideoxy-1,4-{(S)-[(2S,3R,4S,5S,6R)-2,4,5,6,7-pentahydroxy-3-(sulfooxy)heptyl]-episulfoniumylidene}-D-arabinitol inner salt] |
